Results reported in ChEMBL document CHEMBL2331338, “Steroidal constituents from the leaves of Hosta longipes and their inhibitory effects on nitric oxide production” (Bioorg Med Chem Lett, 2013).

Legend:
[1] = Cytotoxicity against mouse BV2 cells assessed as cell viability at 20 uM by MTT assay; format: cell-based, BV-2; settings: read-out: Activity
Outline: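 BV-2 cells exposed to 20 μM of each compound; viability expressed as percentage of the LPS-only treatment group; three independent experiments, mean SD.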

BV-2 = assay: Antineuroinflammatory activity in mouse BV2 cells assessed as inhibition of nitric oxide production treated 30 mins before LPS challenge measured after 24 hrs by Griess reagent method; format: functional, cell-based
Outline: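 Murine microglial BV-2 cells activated with LPS; NO production measured; IC50 taken as the concentration (μM) causing 50% inhibition of NO production in LPS-activated cells.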

[2] = Cytotoxicity against mouse BV2 cells assessed as cell viability by MTT assay; format: cell-based, BV-2; settings: read-out: LD50 (the source's name)
Outline: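 Mouse microglial BV-2 cells activated with LPS and treated with each compound at 20 μM. Viability is expressed as a percentage of the LPS-only group. Values are averages of three independent experiments, given as mean SD.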

Row | IC50 (BV-2) [µM] | SMILES | viability at 20 µM [1] [%] | CC50 [2] [µM]
1 | 14.3 | CNC(=N)NCCC[C@H](N)C(=O)O [TILARGININE] | 102 | 
2 | 46.3 | C[C@H](CC[C@H](O)[C@@H](C)[C@H]1[C@@H](O)C[C@H]2[C@@H]3CCC4=CC(=O)CC[C@]4(C)[C@H]3C[C@@H](O)[C@]12C)CO[C@@H]1O[C@H](CO)[C@@H](O)[C@H](O)[C@H]1O | 94.8 | 
3 | 13.2 | C[C@@H]1CC[C@@]2(OC1)O[C@H]1C[C@H]3[C@@H]4CC[C@H]5C[C@@H](O[C@@H]6O[C@H](CO)[C@H](O[C@@H]7O[C@H](CO)[C@@H](O)[C@H](O[C@@H]8OC[C@@H](O[C@@H]9O[C@@H](C)[C@H](O)[C@@H](O)[C@H]9O)[C@H](O)[C@H]8O)[C@H]7O[C@@H]7O[C@H](CO)[C@@H](O)[C@H](O)[C@H]7O)[C@H](O)[C@H]6O)[C@H](O)C[C@]5(C)[C@H]4CC[C@]3(C)[C@H]1[C@@H]2C | 86.4 | 
4 | > 200 | C[C@@H](CO)CC[C@H](O)[C@@H](C)[C@H]1[C@@H](O)C[C@H]2[C@@H]3CCC4=CC(=O)CC[C@]4(C)[C@H]3C[C@@H](O)[C@]12C | 93.4 | 

Row | SMILES | IC50 (BV-2) [µM] | viability at 20 µM [1] [%] | CC50 [2] [µM]
5 | C[C@@H]1CC[C@@]2(OC1)O[C@H]1C[C@H]3[C@@H]4CC[C@H]5C[C@@H](O[C@@H]6O[C@H](CO)[C@H](O[C@@H]7O[C@H](CO)[C@@H](O)[C@H](O)[C@H]7O)[C@H](O)[C@H]6O[C@@H]6O[C@@H](C)[C@H](O)[C@@H](O)[C@H]6O)[C@H](O)C[C@]5(C)[C@H]4CC[C@]3(C)[C@H]1[C@@H]2C | 2.7 | 38.9 | 3.12
6 | C[C@@H]1CC[C@@]2(OC1)O[C@H]1C[C@H]3[C@@H]4CC[C@H]5C[C@@H](O[C@@H]6O[C@H](CO)[C@H](O[C@@H]7O[C@H](CO)[C@@H](O)[C@H](O[C@@H]8OC[C@@H](O)[C@H](O)[C@H]8O)[C@H]7O[C@@H]7O[C@H](CO)[C@@H](O)[C@H](O)[C@H]7O)[C@H](O)[C@H]6O)[C@H](O)C[C@]5(C)[C@H]4CC[C@]3(C)[C@H]1[C@@H]2C | 17.7 | 89.6 | 
